This excerpt belongs to a sample that is enriched for hits.
GSK3beta inhib: human GSK3beta kinase inhibition. activity score (negative = inhibition), % at 10 µM. 0.038% of 300,000 active. P49841. GST-GSK3beta kinase, ADP-Glo luminescence, 60 min; stronger effect = lower value;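 active means more than half of replicate wells score below -50%, meaning over 50% inhibition versus plate controls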
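Test system: GST-tagged human GSK3beta kinase, cell-free; evaluation: activity score scaled between in-plate DMSO and GW8510 controls; measured by: ADP-Glo luminescence; incubation: 60 min reaction, RT; benchmarks: DMSO and 20 µM GW8510; reagent: peptide substrate plus 25 µM ATP (final); medium: Tris/MgCl2 kinase buffer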
GSK3 alpha inh: blocks human GSK-3 alpha kinase. P49840. ADP-Glo luminescence, 60 min. inhibition, % at 10 µM. 0.1% of 320,000 active. AID 2650;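 active means more than half of replicates show inhibition above 20%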;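 further: GST-tagged GSK-3 alpha with peptide substrate and 25 µM ATP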
DYRK1A inh: Dyrk1A (rat) kinase inhibition; Q63470; ADP-Glo luminescence, NFATc1 peptide; inhibition, % at 12.5 µM; 0.43% of 310,000 active; in the data active means inhibition above about 50%
STK33 inh: human STK33 kinase inhibition. Q9BYT3. purified STK33, MBP phosphorylation, ADP-Glo luminescence. inhibition, % at 10 µM. 0.073% of 320,000 active. AID 2661;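 active means inhibition at or above 25%, using the most active replicate where run in duplicate; inactive means inhibition below 25%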
Target sequence (Q9BYT3 whole entry, looked up): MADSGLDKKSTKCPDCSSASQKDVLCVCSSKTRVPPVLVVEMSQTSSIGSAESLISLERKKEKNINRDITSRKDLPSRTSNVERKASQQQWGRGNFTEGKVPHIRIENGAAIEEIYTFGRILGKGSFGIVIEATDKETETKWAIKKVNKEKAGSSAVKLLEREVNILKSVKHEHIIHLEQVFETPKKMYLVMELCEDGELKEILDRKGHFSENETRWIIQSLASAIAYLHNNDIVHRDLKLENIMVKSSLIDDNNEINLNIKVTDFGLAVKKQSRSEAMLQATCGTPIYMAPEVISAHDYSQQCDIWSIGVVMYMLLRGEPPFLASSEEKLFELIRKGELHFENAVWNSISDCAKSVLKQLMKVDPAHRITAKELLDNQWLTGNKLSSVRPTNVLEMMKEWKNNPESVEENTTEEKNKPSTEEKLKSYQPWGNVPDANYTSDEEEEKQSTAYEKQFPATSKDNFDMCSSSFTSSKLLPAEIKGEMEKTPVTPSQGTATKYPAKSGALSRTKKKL
CDK5 p35 inh: CDK5/p35 (human) kinase inhibition; Recombinant CDK5/p35, ADP-Glo luminescence, 60 min; inhibition, % at 10 µM; 0.01% of 330,000 active; AID 488839;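 active means highest replicate inhibition of at least 50% and at least 75% of replicates reaching 50%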
Hits are given with their value; . = inactive; / = no result shown.

SMILES	GSK3beta inhib	GSK3 alpha inh	DYRK1A inh	STK33 inh	CDK5 p35 inh
CC1CCN(S(=O)(=O)c2ccc3c(c2)c(=O)c(C(=O)NCc2ccccc2Cl)cn3C)CC1	.	.	/	.	/
CCOc1ccc(-c2c(C(=O)N/N=C(\C)c3cccnc3)nnn2-c2nonc2N)cc1	.	.	.	.	.
Cc1ccc(C2C3=C(CC(C)(C)CC3=O)Nc3n[nH]c(C)c32)cc1 (centres undefined)	-60	77	.	.	.
CCCCCCC(=O)Nc1nc(C)c(-c2csc(Nc3ccc(Cl)cc3)n2)s1	.	.	57	.	.
CCCCCCCCCCCCCCCC[n+]1cccc2ccccc21	/	.	.	50	.
CC[C@@]12C(=O)N(c3cccc(F)c3)C(=O)N1[C@H](c1ccc(Br)cc1)[C@@H]1C(=O)N(C(C)(C)C)C(=O)[C@@H]12	.	.	.	.	.
COC(=O)c1ccccc1NC(=O)N1CCN(C/C=C/c2ccccc2)CC1	.	.	.	32	.
C[C@H](CO)N1C[C@H](C)[C@@H](CN(C)S(=O)(=O)c2ccc(F)cc2)Oc2c(NC(=O)c3ccncc3)cccc2C1=O	/	/	.	/	.
CC(Sc1ccc2nnc(-c3ccc(F)cc3)n2n1)C(=O)O (centres undefined)	.	51	.	.	.
CN(C)CCCNc1nc(N)c([N+](=O)[O-])c(NCCO)n1	.	50	.	.	.
C/C=C/Cn1c(SCc2ccc(Cl)cc2)nc2c1c(=O)[nH]c(=O)n2C	.	.	.	29	.
COCCNC(=O)/C(C#N)=C/c1cc(Br)c(O)c(OC)c1	.	.	.	.	.
O=C(O)Cc1ccc(-n2cccc2)cc1	.	.	.	.	.
Cc1cnc(NC(=O)C2CC(=O)N(c3ccc4c(c3)OCCO4)C2)s1 (centres undefined)	/	50	.	.	.
COc1ccc(-c2ncncc2-c2ccc(OC)c(OC)c2)c(O)c1	.	52	.	.	.
O=C(O)c1ccc(N=Nc2c(O)[nH]c3ccccc23)cc1	.	51	.	29	.
N#C/C(=C/C=C/c1ccccc1)C(=O)Nc1ccccc1	/	.	.	16	.
C[C@H]1CN([C@@H](C)CO)C(=O)c2cccc(NC(=O)c3cnccn3)c2O[C@@H]1CN(C)S(=O)(=O)c1ccc(F)cc1	/	55	.	.	.
Nc1nc(NCCc2ccccc2)nc(NCCO)c1[N+](=O)[O-]	.	93	.	.	.
Cc1nc2cc3ccccc3cc2n1C	.	.	.	.	.
CN1CCN(c2ccc(NC(=O)c3ccc(-c4cccc([N+](=O)[O-])c4)o3)cc2)CC1	.	.	.	36	.
c1cncc(C2Nc3ccccc3-c3nc4ccccc4n32)c1 (centres undefined)	.	.	.	39	.
CC(C)NC(=O)Nc1n[nH]c(Nc2ccc(Cl)cc2)n1	.	52	.	.	.
Oc1[nH]c2ccccc2c1C=Nc1ccc2c(c1)OCO2	.	.	.	26	.
Cc1cccc(CSc2ccc3nnc(-c4cccs4)n3n2)c1	.	/	.	.	.
SMILES	GSK3beta inhib	GSK3 alpha inh	DYRK1A inh	STK33 inh	CDK5 p35 inh
CN1CCCC1CCNc1ccc2sc3ccccc3c(=O)c2c1 (centres undefined)	.	.	.	44	.
c1ccc2c(c1)NC(c1ccncc1)n1c-2nc2ccccc21 (centres undefined)	.	.	.	.	.
C=CC(C)(C)c1c2occc2c(O)c2ccc(=O)oc12	/	/	.	/	.
COc1ccc2sc(-c3ccc(S(C)(=O)=O)cc3)c(C#CCO)c2c1	/	.	.	.	.
CCSc1ccc2nnc(-c3ccc(F)cc3)n2n1	-76	82	.	.	.
O=C(O)Cc1ccc(N=Cc2c(O)ccc3ccccc23)cc1	.	.	.	50	.
O=C(NCCCO)c1cc2c([nH]c3ccccc32)c(-c2ccccc2)n1	.	.	.	29	.
CC(=O)Nc1ccc(S(=O)(=O)N2CCN(c3ncccn3)CC2)cc1	.	.	.	.	.
O=Nc1c(O)c2ccccc2c2ccccc12	.	.	54	.	.
COc1ccc(NC(=O)CN2C(=O)S/C(=C/c3cccn3-c3ccc(C(=O)O)cc3)C2=O)cc1	.	/	.	.	.
COc1ccc(-n2c(C)c([N+](=O)[O-])c3ccc(O)c(CN4CCCCC4)c32)cc1	.	51	.	.	.
N#CC1=C2SCN(Cc3ccccc3)CN2C(=O)CC1c1ccccc1F (centres undefined)	.	61	.	.	.
Cc1ccc(S(=O)(=O)CCSc2n[nH]c(=O)n2-c2ccc3c(c2)OCCO3)cc1	.	77	/	.	.
Cc1ccc(-c2nn(CCC(=O)O)cc2/C=C\C(=O)c2ccc(Br)cc2)cc1	.	.	/	36	.
CCOC(=O)CSc1ccc2nnc(-c3ccncc3)n2n1	.	81	.	.	.
Cc1ccc2nc(C(F)(F)F)c(C#N)c(N)c2c1	.	.	.	.	95
CC(/C=N/NC(=O)c1nnn(-c2nonc2N)c1CN(C)C)=C\c1ccco1	.	50	.	.	.
Cc1[nH]nc2c1C(c1cccc(O)c1)C1=C(CC(C)(C)CC1=O)N2 (centres undefined)	-92	97	.	.	.
Cc1ccc(-n2nnnc2CSc2nnc(-c3ccc(O)cc3)o2)cc1	.	67	.	.	.
COCCNC(=O)C(c1ccc(C)cc1)N(Cc1ccccc1)C(=O)CCC(=O)Nc1ccccn1 (centres undefined)	.	.	.	.	.
COc1ccc(CCN2CC(C(=O)OCC(=O)NC(C)c3cccc(Cl)c3)CC2=O)cc1OC (centres undefined)	/	.	.	.	.
O=C(Nc1cccc(C(F)(F)F)c1)C1CCN(S(=O)(=O)c2ccc(N3CCCC3=O)cc2)CC1	.	.	.	.	.
CCN(CC)Cc1c(C(=O)N/N=C/c2cccnc2)nnn1-c1nonc1N	.	53	.	.	.
CN=C1S/C(=C\c2ccc(O)c(OC)c2)C(=O)N1C	.	.	/	.	/
CCOc1ccccc1NC(=O)C(c1ccccc1)N1CCN(CC(=O)N2CCCC2)CC1 (centres undefined)	/	.	.	.	.
SMILES	GSK3beta inhib	GSK3 alpha inh	DYRK1A inh	STK33 inh	CDK5 p35 inh
CN(Cc1c(C(=O)N/N=C/c2ccc(O)cc2)nnn1-c1nonc1N)C1CCCCC1	.	60	.	.	.
CCOc1cccc(-c2c(C(=O)N/N=C(\C)c3cccnc3)nnn2-c2nonc2N)c1	.	52	.	.	.
O=c1cc(-c2ccccc2Cl)oc2ccc([N+](=O)[O-])c(O)c12	.	.	.	.	.
c1cncc(-c2ccc3ncnc(NCc4cccs4)c3c2)c1	/	.	.	.	.
CCSc1ccc2nnc(-c3cccs3)n2n1	-53	.	/	.	.
CCOc1ccc(CO[C@@H]2O[C@H](CO)[C@@H](O)[C@H](O)[C@H]2NC(C)=O)cc1OC	.	.	.	.	.
N#Cc1c(=O)c2nc(NCc3ccccc3)ncc2n2ccccc12	.	.	.	.	.
CCOC(=O)C1=C(C)N(CCCC(=O)O)C(=O)NC1c1ccc(Cl)cc1 (centres undefined)	.	.	.	.	.
CCCN(CCC)Cc1c(C(=O)N/N=C/c2ccncc2)nnn1-c1nonc1N	.	74	.	.	.

High-throughput results (PubChem)
